Experimental findings from PMC11797553 (Science Advances, 2025) are described below.

Ends that are not written are not given here.

The subject of one series is mammalian cells. The series can be described thus: Cytotoxicity assay. The class given is cell-based, human. The following applies: for cytotoxicity: in words, MTT, HaCaTs and HUVECs, 24 h; for concentration inducing cytotoxicity relative to MICs: cytotoxic concentration / MIC. Put shortly: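 HUVECs and HaCaTs in log phase were trypsinised, adjusted to 5 × 10^4 cells/ml, seeded and left to adhere overnight. Cells were exposed to a range of peptide concentrations (peptides in sterile water) for 24 h at 37°C, 5% CO2, with untreated wells as controls. MTT (5 mg/ml stock) was added for 4 h, the supernatant was removed, formazan was dissolved in DMSO, and A490 was read.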

A further series concerns rat erythrocytes. Briefly: Hemolysis assay. The format is cell-based, Sprague-Dawley rats. The following applies: for concentration inducing hemolysis relative to MICs: hemolytic concentration / MIC. The procedure, abridged:
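Sprague-Dawley rat blood was drawn from the abdominal aorta into heparin. RBCs were centrifuged, washed and made up as a 10% suspension in saline. Peptides, twofold-diluted in saline, were incubated with the RBCs at 37°C for 1 h, then spun 10 min, and supernatant A540 was read. Controls were saline (0%) and 1% Triton X-100 (100%). Hemolysis % = (Am − An)/(Ap − An) × 100.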

Series [1] relates to six strains of pathogenic fungi and five strains of pathogenic bacteria. The series can be described thus: MIC determination, whole panel of fungi and bacteria. The format is cell-based. The settings on record: in words.
The next series relates to A. baumannii. Briefly: Murine lung infection. The class given is in vivo, BALB/c mice. The settings on record: 40 mg/kg intravenously for three consecutive days.
A further series deals with A. baumannii GD003. The series can be described thus: Drug resistance development, serial passage. The following applies: A. baumannii GD003, serial passage at sub-MIC for 30 days, 96-well plates. The format is cell-based, Acinetobacter baumannii. The procedure, abridged: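 A. baumannii GD003 was activated in liquid culture and grown 12 h. It was diluted to 5 × 10^5 cells/ml in MHB and tested by broth microdilution in 96-well plates (37°C, 24 h; MIC = lowest concentration with no visible growth). Cells from the half-MIC well were carried into the next round and the MIC was re-measured, repeating over 30 days.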

Consider GIWDMIRKVRTVIRKAKQIKTFINGKGVQ [AMP-11], for which the cytotoxicity result in the series on mammalian cells is recorded as “moderate cytotoxicity”. In addition, in the series with rat erythrocytes (in words, 10% rat RBC, 37°C, 1 h (Fig. 3A)), the hemolytic activity result is reported as “potent hemolytic activity”.
As to VTFVRLAGVASAVKTKAG [peptide 26], the antimicrobial activity entry in series [1] was “lacks antimicrobial activity”.
WLGSKIKAAKMKVGMWGAVGLRHN [AMP-24]: in the series on mammalian cells, the “concentration inducing cytotoxicity relative to MICs” value was “at least 32 fold” and the cytotoxicity result is on record as “low cytotoxicity”. Besides, the “concentration inducing hemolysis relative to MICs” value with rat erythrocytes was “at least 32 fold”. In addition, the “H&E staining of off-target tissues (heart, liver, kidney)” value with A. baumannii is “no obvious immune cell infiltrations were observed”. The “MIC after 30 passages of induced resistance” value in the series on A. baumannii GD003 is 12.5 µM.
As to WFHFFQRGSYNGI [AMP-29], in the series with mammalian cells, the “concentration inducing cytotoxicity relative to MICs” value is above 32 fold and the cytotoxicity entry is recorded as “low cytotoxicity”. For the same sequence, the “concentration with hemolytic activity” value in the series with rat erythrocytes (10% rat RBC, 37°C, 1 h) is 50 µM. Also, the “concentration inducing hemolysis relative to MICs” value in the series on rat erythrocytes is 4 fold.
